Reference: ChEMBL document CHEMBL2396525, “Synthesis and anti-HCMV activity of 1-[ω-(phenoxy)alkyl]uracil derivatives and analogues thereof” (Bioorg Med Chem, 2013)
Activity calls are given as the source filed them. The rule behind the calls is not given here.

Columns and labels:
[1] = test system: Human immunodeficiency virus 2; assay: Antiviral activity against HIV2 ROD infected in human CEM cells assessed as inhibition of virus-induced giant cell formation after 4 to 5 days; assay type: functional, organism-based; settings: ISOLATE ROD, CCRF-CEM
How it was run: (§1)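 CEM cells at about 3 × 10^5 cells/mL were infected with 100 CCID50 of HIV per mL, with compound dilutions present. They were incubated 4–5 days at 37 °C in humidified CO2, and syncytia were scored microscopically. EC50 is the concentration that inhibits giant cell formation by 50%.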

[2] = test system: Human immunodeficiency virus 1; assay: Antiviral activity against HIV1 3B infected in human CEM cells assessed as inhibition of virus-induced giant cell formation after 4 to 5 days; assay type: functional, organism-based; settings: CCRF-CEM; how it was run: as §1
Feline coronavirus = assay: Antiviral activity against Feline coronavirus; assay type: functional, organism-based
Sindbis virus = assay: Antiviral activity against Sindbis virus; assay type: functional, organism-based
How it was run: (§2)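 Confluent HEL, Vero, HeLa or MDCK cell cultures were inoculated with 100 CCID50 of virus alongside varying compound concentrations. Cytopathicity was scored when it reached completion in untreated virus controls. EC50 is the concentration that reduces virus-induced cytopathogenicity by 50%.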

Punta Toro virus = assay: Antiviral activity against Punta Toro virus; assay type: functional, organism-based; how it was run: as §2
Influenza B virus = assay: Antiviral activity against Influenza B virus; assay type: functional, organism-based
How it was run: (§3)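 The assay was a cell-based cytopathicity inhibition test on confluent monolayers with serial compound dilutions. EC50 was the concentration that reduced virus-induced cytopathicity by 50%.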

[3] = test system: Mammalian orthoreovirus 1; assay: Antiviral activity against Reovirus-1; assay type: functional, organism-based; how it was run: as §2
Influenza A virus [4] = assay: Antiviral activity against Influenza virus A virus H3N2; assay type: functional, organism-based; how it was run: as §3
Human respirovirus 3 = assay: Antiviral activity against Parainfluenza virus 3; assay type: functional, organism-based; how it was run: as §2
Influenza A virus [5] = assay: Antiviral activity against Influenza virus A virus H1N1; assay type: functional, organism-based; how it was run: as §3
Coxsackievirus B4 = assay: Antiviral activity against Coxsackie B4 virus; assay type: functional, organism-based; how it was run: as §2
[6] = test system: Vesicular stomatitis virus; assay: Antiviral activity against Vesicular stomatitis virus; assay type: functional, organism-based
[7] = test system: Respiratory syncytial virus; assay: Antiviral activity against Respiratory syncytial virus Long; assay type: functional, organism-based; how it was run: as §2
Vaccinia virus = assay: Antiviral activity against Vaccinia virus Lederle; assay type: functional, organism-based; settings: Orthopoxvirus vaccinia
Human alphaherpesvirus 3 [8] = assay: Antiviral activity against Varicella-zoster virus YS; assay type: functional, organism-based
How it was run: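 VZV was assayed by plaque formation. Confluent cell cultures received 10 or 100 PFU with varying compound concentrations, and plaques were recorded once complete in untreated infected controls. EC50 is the concentration that reduces plaque formation by 50%.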

Human alphaherpesvirus 3 [9] = assay: Antiviral activity against Varicella-zoster virus OKA; assay type: functional; settings: strain Oka vaccine
How it was run: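 Confluent cell monolayers were infected with 10 or 100 PFU of VZV in the presence of serial compound dilutions. Plaque formation was recorded once untreated infected controls reached completion. EC50 was the concentration that reduced plaque formation by 50%.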

Human alphaherpesvirus 2 [10] = assay: Antiviral activity against Herpes simplex virus type 2 Lyons; assay type: functional, organism-based; how it was run: as §2
Human alphaherpesvirus 2 [11] = assay: Antiviral activity against Herpes simplex virus type 2 G; assay type: functional, organism-based; settings: strain G; how it was run: as §2
Human alphaherpesvirus 1 [12] = assay: Antiviral activity against thymidine kinase deficient acyclovir-resistant Herpes simplex virus type 1 KOS; assay type: functional, organism-based
Human alphaherpesvirus 1 [13] = assay: Antiviral activity against Herpes simplex virus type 1 KOS; assay type: functional, organism-based; how it was run: as §2
HEL = assay: Cytotoxicity against HEL; assay type: cell-based; settings: human
Human betaherpesvirus 5 [14] = assay: Antiviral actiivty against Human herpesvirus 5 Davis infected in HEL assessed as reduction of virus-induced plaque formation; assay type: functional, organism-based; settings: Human betaherpesvirus 5, Davis
How it was run: (§4)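 HCMV strains AD-169 and Davis were tested on confluent human embryonic lung fibroblast monolayers infected with 100 PFU in the presence of serial compound concentrations. Plaques were counted once formation was complete in untreated infected controls. EC50 is the concentration that cuts plaque formation by 50%.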

Human betaherpesvirus 5 [15] = assay: Antiviral actiivty against Human herpesvirus 5 AD169 infected in HEL assessed as reduction of virus-induced plaque formation; assay type: functional, organism-based; settings: Human betaherpesvirus 5, AD169; how it was run: as §4
[16] = Cytotoxicity against HEL assessed as minimum cytotoxic concentration required to cause microscopically detectable alteration in cell morphology; assay type: cell-based; settings: human, HEL cells

| SMILES | Activity [1] | Activity [2] | Activity (Feline coronavirus) | Activity (Sindbis virus) | Activity (Punta Toro virus) | Activity (Influenza B virus) | Activity [3] | Activity (Influenza A virus [4]) | Activity (Human respirovirus 3) | Activity (Influenza A virus [5]) | Activity (Coxsackievirus B4) | Activity [6] | Activity [7] | Activity (Vaccinia virus) | Activity (Human alphaherpesvirus 3 [8]) | Activity (Human alphaherpesvirus 3 [9]) | Activity (Human alphaherpesvirus 2 [10]) | Activity (Human alphaherpesvirus 2 [11]) | Activity (Human alphaherpesvirus 1 [12]) | Activity (Human alphaherpesvirus 1 [13]) | further results |
| --- | --- | --- | --- | --- | --- | --- | --- | --- | --- | --- | --- | --- | --- | --- | --- | --- | --- | --- | --- | --- | --- |
| O=c1ccn(CCCCCOc2ccccc2)c(=O)[nH]1 | inactive | inactive | inactive | inactive | inactive | inactive | inactive | inactive | inactive | inactive | inactive | inactive | inactive | inactive | inactive | inactive | inactive | inactive | inactive | inactive | CC50 (HEL): > 100 µM; EC50 (Human betaherpesvirus 5 [14]): > 100 µM; EC50 (Human betaherpesvirus 5 [15]): > 100 µM; MCC [16]: > 100 µM |
| CC(C)(C)c1ccc(OCCCCCn2ccc(=O)[nH]c2=O)cc1 | inactive | inactive | inactive | inactive | inactive | inactive | inactive | inactive | inactive | inactive | inactive | inactive | inactive | inactive | inactive | inactive | inactive | inactive | inactive | inactive | CC50 (HEL): 40 µM; EC50 (Human betaherpesvirus 5 [14]): 12 µM; EC50 (Human betaherpesvirus 5 [15]): 14 µM; MCC [16]: 100 µM |
| CCCOC(=O)c1ccc(OCCCCCn2ccc(=O)[nH]c2=O)cc1 | inactive | inactive | inactive | inactive | inactive | inactive | inactive | inactive | inactive | inactive | inactive | inactive | inactive | inactive | inactive | inactive | inactive | inactive | inactive | inactive | CC50 (HEL): > 100 µM; EC50 (Human betaherpesvirus 5 [14]): 45 µM; EC50 (Human betaherpesvirus 5 [15]): 45 µM; MCC [16]: ≥ 100 µM |
| O=c1[nH]c(=O)n(CCCCCOc2ccc(Br)cc2)cc1Br | inactive | inactive | inactive | inactive | inactive | inactive | inactive | inactive | inactive | inactive | inactive | inactive | inactive | inactive | inactive | inactive | inactive | inactive | inactive | inactive | CC50 (HEL): > 100 µM; EC50 (Human betaherpesvirus 5 [14]): 67 µM; EC50 (Human betaherpesvirus 5 [15]): 36 µM; MCC [16]: > 100 µM |
| O=c1[nH]c(=O)n(CCCCCOc2ccc(Br)cc2)cc1I | inactive | inactive | inactive | inactive | inactive | inactive | inactive | inactive | inactive | inactive | inactive | inactive | inactive | inactive | inactive | inactive | inactive | inactive | inactive | inactive | CC50 (HEL): > 100 µM; EC50 (Human betaherpesvirus 5 [14]): 20 µM; EC50 (Human betaherpesvirus 5 [15]): 13 µM; MCC [16]: ≥ 100 µM |
